# Measured values taken from ChEMBL document CHEMBL3351861, “New synthetic sulfone derivatives inhibit growth, adhesion and the leucine arylamidase APE2 gene expression of Candida albicans in vitro” (2015).
# Active and inactive are the calls of the source. The calls are words filed in the database; no cut-off is given here.
# Legend:
# Candida albicans [1] = experiment: Antifungal activity against Candida albicans CAI4 expressing delta-efg1 gene assessed as growth inhibition at 0.25 ug/ml by CLSI M27-A3 method; type: functional; conditions: read-out: GI
# Outline: (§1)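 CLSI M27-A3 broth microdilution in RPMI, read after 48 h. Strains pre-grown 18 h in YEPD at 30°C. Final inoculum 0.5×10^2–2.5×10^3 cells/ml. Two-fold dilutions in RPMI came from a 1600 µg/ml stock in water with 9% DMSO; final DMSO was 0.09%. OD405 read, % inhibition = 100 − (CTW−SCW)/(GCW−SCW). Triplicate on three occasions, mean±SD.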
# Candida albicans [2] = experiment: Antifungal activity against Candida albicans CAI4 expressing delta-cph1/delta-efg1 gene assessed as growth inhibition at 0.25 ug/ml by CLSI M27-A3 method; type: functional; conditions: read-out: GI; outline: as §1
# Candida albicans [3] = experiment: Antifungal activity against Candida albicans 90028 assessed as growth inhibition at by CLSI M27-A3 method; type: functional
# Candida albicans [4] = experiment: Antifungal activity against Candida albicans 90028 assessed as growth inhibition at 16 ug/ml by CLSI M27-A3 method; type: functional; conditions: read-out: GI; outline: as §1
# Candida albicans [5] = experiment: Antifungal activity against Candida albicans CAI4 expressing delta-cph1 gene assessed as growth inhibition at 8 ug/ml by CLSI M27-A3 method; type: functional; conditions: read-out: GI; outline: as §1
# Candida albicans [6] = experiment: Antifungal activity against Candida albicans CAI4 expressing delta-cph1/delta-efg1 gene assessed as growth inhibition at 8 ug/ml by CLSI M27-A3 method; type: functional; conditions: read-out: GI; outline: as §1
# Candida albicans [7] = experiment: Antifungal activity against Candida albicans 90028 assessed as growth inhibition at 4 ug/ml by CLSI M27-A3 method; type: functional; conditions: read-out: GI; outline: as §1
# Candida albicans [8] = experiment: Antifungal activity against Candida albicans CAI4 expressing delta-cph1/delta-efg1 (EFG1) gene assessed as growth inhibition at 4 ug/ml by CLSI M27-A3 method; type: functional; conditions: read-out: GI; outline: as §1
# Candida albicans [9] = experiment: Antifungal activity against Candida albicans CAI4 expressing delta-cph1 (CPH1) gene assessed as growth inhibition at 2 ug/ml by CLSI M27-A3 method; type: functional; conditions: read-out: GI; outline: as §1
# Candida albicans [10] = experiment: Antifungal activity against Candida albicans CAI4 expressing delta-cph1/delta-efg1 gene assessed as growth inhibition at 2 ug/ml by CLSI M27-A3 method; type: functional; conditions: read-out: GI; outline: as §1
# Candida albicans [11] = experiment: Antifungal activity against Candida albicans CAI4 expressing delta-efg1 (EFG1) gene assessed as growth inhibition at 1 ug/ml by CLSI M27-A3 method; type: functional; conditions: read-out: GI; outline: as §1
# Candida albicans [12] = experiment: Antifungal activity against Candida albicans CAI4 expressing delta-cph1 gene assessed as growth inhibition at 0.5 ug/ml by CLSI M27-A3 method; type: functional; conditions: read-out: GI; outline: as §1
# Candida albicans [13] = experiment: Inhibition of cell adhesion of compound pre-treated Candida albicans CAI4 expressing delta-efg1 gene to human Caco2 cells assessed as cell adhesion level at 8 ug/ml pre-incubated for 18 hrs by colony counting method (reference value: 2.1 +/- 3.52%); type: functional, Caco-2; design: scale not given: the % may be the effect or the level left
# Candida albicans [14] = experiment: Inhibition of cell adhesion of compound pre-treated Candida albicans CAI4 expressing delta-efg1 (EFG1) gene to human Caco2 cells assessed as cell adhesion level at 8 ug/ml pre-incubated for 18 hrs by colony counting method (reference value: 2.6 +/- 2.33%); type: functional, Caco-2; design: scale not given: the % may be the effect or the level left
# Candida albicans [15] = experiment: Inhibition of cell adhesion of compound pre-treated Candida albicans CAI4 expressing delta-cph1 gene to human Caco2 cells assessed as cell adhesion level at 4 ug/ml pre-incubated for 18 hrs by colony counting method (reference value: 1.6 +/- 0.65%); type: functional, Caco-2; design: scale not given: the % may be the effect or the level left
# Candida albicans [16] = experiment: Inhibition of cell adhesion of compound pre-treated Candida albicans CAI4 expressing delta-cph1 (CPH1) gene to human Caco2 cells assessed as cell adhesion level at 4 ug/ml pre-incubated for 18 hrs by colony counting method (reference value: 5.37 +/- 12.4%); type: functional, Caco-2; design: scale not given: the % may be the effect or the level left
# Candida albicans [17] = experiment: Inhibition of cell adhesion of compound pre-treated Candida albicans CAI4 expressing delta-cph1 gene to human Caco2 cells assessed as cell adhesion level at 2 ug/ml pre-incubated for 18 hrs by colony counting method (reference value: 1.6 +/- 0.65%); type: functional, Caco-2; design: scale not given: the % may be the effect or the level left
# Candida albicans [18] = experiment: Inhibition of cell adhesion of compound pre-treated Candida albicans SC5314 to human Caco2 cells assessed as cell adhesion level at 8 ug/ml pre-incubated for 2 hrs by colony counting method (reference value: 1.1 +/- 1.1%); design: scale not given: the % may be the effect or the level left
# Candida albicans [19] = experiment: Inhibition of cell adhesion of compound pre-treated Candida albicans CAI4 expressing delta-cph1 gene to human Caco2 cells assessed as cell adhesion level at 16 ug/ml pre-incubated by colony counting method (reference value: 1.6 +/- 0.65%); design: scale not given: the % may be the effect or the level left
# Candida albicans [20] = experiment: Reduction in APE2 gene expression in compound pre-treated Candida albicans SC5314 grown on human Caco2 cells monolayer at 16 ug/ml pre-treated for 2 hrs measured after 18 hrs by RT-PCR method; type: functional, Caco-2
# Outline: (§2)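 Caco-2 was seeded at 1.2×10^5 cells/ml in EMEM (10% FCS, 1 mM pyruvate, no antibiotics) for 18 h at 37°C, 5% CO2. Yeast (10^4 cfu/ml) was pre-incubated 2 h in RPMI with 16 µg/ml sulfone, washed, resuspended in RPMI and inoculated onto the monolayer at 37°C. APE2 mRNA was measured by SYBR qPCR against ACT1 (2^-ΔΔCt, 90028 calibrator), in triplicate.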
# Candida albicans [21] = experiment: Reduction in APE2 gene expression in compound pre-treated Candida albicans CAI4 expressing delta-efg1 gene grown on human Caco2 cells monolayer at 16 ug/ml pre-treated for 2 hrs measured after 6 hrs by RT-PCR method; type: functional, Caco-2; outline: as §2
# Candida albicans [22] = experiment: Reduction in APE2 gene expression in compound pre-treated Candida albicans CAI4 expressing delta-efg1 (EFG1) gene grown on human Caco2 cells monolayer at 16 ug/ml pre-treated for 2 hrs measured after 6 hrs by RT-PCR method; type: functional, Caco-2; outline: as §2
# Candida albicans [23] = experiment: Reduction in APE2 gene expression in compound pre-treated Candida albicans CAI4 expressing delta-efg1 gene grown under YEPD medium at 16 ug/ml pre-treated for 2 hrs measured after 18 hrs by RT-PCR method; type: functional
# Outline: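 YEPD-grown yeast (18 h, 30°C) washed and held at 10^4 cfu/ml in YEPD with 16 µg/ml sulfone for 2 h. Cells were then washed and regrown 18 h at 30°C in YEPD. Total RNA was reverse-transcribed and SYBR Green qPCR run (250 nM primers, 60 ng cDNA, 45 cycles). APE2 was normalized to ACT1 by 2^-ΔΔCt with strain 90028 as calibrator. Done in triplicate on three occasions.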
# Candida albicans [24] = experiment: Inhibition of hyphae formation in Candida albicans 90028 assessed as appearance of spherical blastoconidia with polarly located budding without filament formation at 16 ug/ml incubated for 18 hrs by phase contrast microscopy
SMILES,inhibition of growth at 0.25 µg/mL (Candida albicans [1]) [%],inhibition of growth at 0.25 µg/mL (Candida albicans [2]) [%],MIC90 (Candida albicans [3]) [µg/mL],inhibition of growth at 16 µg/mL (Candida albicans [4]) [%],inhibition of growth at 8 µg/mL (Candida albicans [5]) [%],inhibition of growth at 8 µg/mL (Candida albicans [6]) [%],inhibition of growth at 4 µg/mL (Candida albicans [7]) [%],inhibition of growth at 4 µg/mL (Candida albicans [8]) [%],inhibition of growth at 2 µg/mL (Candida albicans [9]) [%],inhibition of growth at 2 µg/mL (Candida albicans [10]) [%],inhibition of growth at 1 µg/mL (Candida albicans [11]) [%],inhibition of growth at 0.5 µg/mL (Candida albicans [12]) [%],Activity (Candida albicans [13]) [%],Activity (Candida albicans [14]) [%],Activity (Candida albicans [15]) [%],Activity (Candida albicans [16]) [%],Activity (Candida albicans [17]) [%],Activity (Candida albicans [18]) [%],Activity (Candida albicans [19]) [%],other results
O=[N+]([O-])c1cc(S(=O)(=O)C(Cl)(Cl)Br)ccc1Cl,98.4,98.3,16,99.6,99.3,99.4,99.4,99.5,99.2,98.8,99.2,97.4,0.49,1.13,0.55,1.39,0.43,0.36,0.56,–
O=[N+]([O-])c1cc(S(=O)(=O)C(Cl)Cl)ccc1Cl,99.1,99,16,99.4,99.2,99.4,99.2,99.3,98.6,99.1,96,99.1,0.69,1.18,0.99,1.28,0.8,–,1.03,–
NNc1ccc(S(=O)(=O)C(Cl)(Br)Br)cc1[N+](=O)[O-],70.8,70,4,100,100,100,99.7,99.1,99.3,100,98.8,96.6,0.63,–,0.22,0.76,0.51,0.45,0.37,ΔCt (Candida albicans [20]): 3.83; fold change (FC) (Candida albicans [21]): 10.27; fold change (FC) (Candida albicans [22]): 10.7; ΔCt (Candida albicans [23]): 3.69; Activity (Candida albicans [24]): Active
